{"source": "ChEMBL document CHEMBL5096224", "about": "“First-in-Class Dual Mechanism Ferroptosis-HDAC Inhibitor Hybrids” (J Med Chem, 2022)", "key": {"NCI-H522 [1]": {"tested_on": "NCI-H522", "test": "Cytotoxicity against human NCI-H522 cells assessed as reduction in cell survival at 1 to 5 uM incubated for 3 days in presence of Methyl 7-(2-ethynylthiazole-4-carboxamido)heptanoate by methylene blue staining based analysis", "format": "functional", "conditions": "dose 1-5 µM, time 3.0 day", "in_short": "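Cells (5000/well, n = 3, DMEM with 10% serum, 37 °C, 5% CO2) were treated the day after plating and kept for three days. […] Survival was expressed relative to DMSO.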"}, "[2]": {"test": "Neurotoxicity in human SH-SY5Y cells assessed as decrease in cell viability at 20 to 80 uM incubated for 3 days", "format": "toxicity, cell-based", "conditions": "72 h, dose 20-80 µM, time 3 day", "in_short": "(§1)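 SH-SY5Y cells were grown on poly-D-lysine in DMEM/F12 with 10% FBS and seeded at 15,000/well 36 h before dosing, with DMSO as vehicle. Viability was read by MTT: 2 h at 37 °C, then solubilization for 1 h and absorbance at 570. Data are triplicates from three separate experiments.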"}, "[3]": {"test": "Neurotoxicity in human SH-SY5Y cells assessed as decrease in cell viability at 6.665 uM incubated for 3 days", "format": "toxicity, cell-based", "conditions": "72 h, time 3 day", "in_short": "as §1"}, "NCI-H522 [4]": {"tested_on": "NCI-H522", "test": "Cytotoxicity against human NCI-H522 cells assessed as reduction in cell survival at 1 to 5 uM incubated for 3 days in presence of ferroptosis inhibitor, liproxstatin-1 by methylene blue staining based analysis", "format": "functional", "conditions": "dose 1-5 µM, time 3.0 day"}, "[5]": {"test": "Cytotoxicity against human WI-38 cells assessed as reduction in cell survival incubated for 30 mins by methylene blue staining based analysis"}, "NCI-H522 [6]": {"tested_on": "NCI-H522", "test": "Induction of ferroptosis in human NCI-H522 cells assessed as induction of lipid peroxidase accumulation at 10 uM incubated for 4 days in presence of Lipoxstatin-1 by C11-BODIPY-581/591 staining based flow cytometry analysis", "format": "functional, cell-based"}, "NCI-H522 [7]": {"tested_on": "NCI-H522", "test": "Induction of ferroptosis in human NCI-H522 cells assessed as viability at 20 uM incubated after 8 to 12 hrs by microscopic analysis", "format": "functional, cell-based", "conditions": "time lower 8.0 hrs, time upper […]", "in_short": "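Time-lapse imaging used NCI-H522 cells adhered overnight and equilibrated to 10% CO2, held in sealed flasks on a 37 °C stage. Frames were taken every 12 min, 300 in total, with a ×40 objective. For Kaplan–Meier curves, at least 100 cells were scored, with death counted per 1 h or 0.2 h interval.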"}, "NCI-H522 [8]": {"tested_on": "NCI-H522", "test": "Cytotoxicity against human NCI-H522 cells assessed as reduction in cell viability incubated for 30 mins by methylene blue staining based analysis", "conditions": "NCI-H522, 0.5 h"}, "HCT-116": {"tested_on": "HCT-116", "test": "Cytotoxicity against human HCT-116 cells assessed as reduction in cell viability incubated for 30 mins by methylene blue staining based analysis", "conditions": "HCT-116, 0.5 h"}, "Histone deacetylase 3": {"biological_target": "Histone deacetylase 3 (Homo sapiens, UniProt O15379)", "sequence (O15379 whole entry)": "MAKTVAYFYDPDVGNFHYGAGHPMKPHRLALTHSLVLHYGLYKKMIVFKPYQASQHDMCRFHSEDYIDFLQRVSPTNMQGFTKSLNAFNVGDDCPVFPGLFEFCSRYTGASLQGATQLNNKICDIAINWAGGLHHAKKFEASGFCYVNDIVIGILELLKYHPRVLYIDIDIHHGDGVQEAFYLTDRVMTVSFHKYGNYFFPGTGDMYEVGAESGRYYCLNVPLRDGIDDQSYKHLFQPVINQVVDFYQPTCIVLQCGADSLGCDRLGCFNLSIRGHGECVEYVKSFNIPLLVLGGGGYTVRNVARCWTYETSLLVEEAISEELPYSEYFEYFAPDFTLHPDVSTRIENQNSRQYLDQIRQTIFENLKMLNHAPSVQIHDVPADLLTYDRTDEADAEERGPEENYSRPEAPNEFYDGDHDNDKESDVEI", "test": "Inhibition of full length C-terminal his6/FLAG-tagged human recombinant HDAC3 ([…]) expressed in Sf9 insect cells"}, "NCI-H522 [9]": {"tested_on": "NCI-H522", "test": "Cytotoxicity against human NCI-H522 cells assessed as reduction in cell survival at […] incubated for 3 days by methylene blue staining based analysis", "format": "functional", "conditions": "dose 2.5 µM, time 3.0 day"}, "Histone deacetylase 4": {"biological_target": "Histone deacetylase 4 (Homo sapiens, UniProt P56524)", "sequence (P56524 whole entry, the tested form may be a part)": "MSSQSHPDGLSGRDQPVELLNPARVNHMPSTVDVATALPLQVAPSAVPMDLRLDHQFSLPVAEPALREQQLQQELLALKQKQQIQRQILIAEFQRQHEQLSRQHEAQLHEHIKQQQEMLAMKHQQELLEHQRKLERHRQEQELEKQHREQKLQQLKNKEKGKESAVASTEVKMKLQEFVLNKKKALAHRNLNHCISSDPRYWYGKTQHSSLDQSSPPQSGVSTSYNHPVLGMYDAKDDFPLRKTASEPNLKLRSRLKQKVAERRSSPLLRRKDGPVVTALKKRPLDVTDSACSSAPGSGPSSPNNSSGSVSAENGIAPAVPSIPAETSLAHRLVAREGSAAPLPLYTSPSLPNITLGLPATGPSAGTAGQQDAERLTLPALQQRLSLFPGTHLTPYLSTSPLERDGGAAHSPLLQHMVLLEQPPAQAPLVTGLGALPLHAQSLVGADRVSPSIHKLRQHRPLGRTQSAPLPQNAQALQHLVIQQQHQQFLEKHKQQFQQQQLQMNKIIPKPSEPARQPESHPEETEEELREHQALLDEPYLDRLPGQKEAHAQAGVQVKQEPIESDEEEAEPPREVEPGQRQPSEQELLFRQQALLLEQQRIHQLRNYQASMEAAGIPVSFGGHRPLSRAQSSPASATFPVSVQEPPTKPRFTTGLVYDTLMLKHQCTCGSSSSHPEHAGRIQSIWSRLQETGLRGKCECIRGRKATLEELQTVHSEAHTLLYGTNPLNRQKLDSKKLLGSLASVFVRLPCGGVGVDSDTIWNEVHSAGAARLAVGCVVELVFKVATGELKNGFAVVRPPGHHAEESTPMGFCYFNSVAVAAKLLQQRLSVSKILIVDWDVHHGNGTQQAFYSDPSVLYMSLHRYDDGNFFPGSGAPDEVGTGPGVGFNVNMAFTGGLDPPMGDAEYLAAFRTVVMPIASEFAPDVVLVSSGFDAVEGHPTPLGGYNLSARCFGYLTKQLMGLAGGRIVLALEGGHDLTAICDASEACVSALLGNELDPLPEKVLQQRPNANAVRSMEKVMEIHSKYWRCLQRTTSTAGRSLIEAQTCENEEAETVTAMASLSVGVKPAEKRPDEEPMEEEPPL", "test": "Inhibition of […] N-terminal GST/C-terminal his-tagged human recombinant HDAC4 (627 to 1084 residues) expressed in Sf9 insect cells"}, "Histone deacetylase 1": {"biological_target": "Histone deacetylase 1 (Homo sapiens, UniProt Q13547)", "sequence (Q13547 whole entry, the tested form may be a part)": "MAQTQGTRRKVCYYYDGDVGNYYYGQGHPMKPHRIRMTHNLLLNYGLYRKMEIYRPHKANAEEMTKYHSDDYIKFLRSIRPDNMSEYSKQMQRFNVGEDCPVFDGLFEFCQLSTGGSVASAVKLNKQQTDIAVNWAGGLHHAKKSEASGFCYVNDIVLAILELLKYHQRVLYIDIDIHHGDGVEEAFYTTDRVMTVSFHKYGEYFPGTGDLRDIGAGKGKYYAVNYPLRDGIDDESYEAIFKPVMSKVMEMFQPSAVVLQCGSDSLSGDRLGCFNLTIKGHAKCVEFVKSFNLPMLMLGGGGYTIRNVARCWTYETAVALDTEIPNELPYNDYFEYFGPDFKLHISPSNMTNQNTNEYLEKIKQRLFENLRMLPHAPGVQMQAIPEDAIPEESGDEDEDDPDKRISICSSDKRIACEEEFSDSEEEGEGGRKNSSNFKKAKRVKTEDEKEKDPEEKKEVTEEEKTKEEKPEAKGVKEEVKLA", "test": "Inhibition of full length his6/FLAG-tagged human recombinant HDAC1(1 to 482 residues) expressed in Sf9 insect cells"}, "[10]": {"biological_target": "T1, Protein deacetylase HDAC6 (Homo sapiens, UniProt Q9UBN7)", "T1 sequence (Q9UBN7 whole entry)": "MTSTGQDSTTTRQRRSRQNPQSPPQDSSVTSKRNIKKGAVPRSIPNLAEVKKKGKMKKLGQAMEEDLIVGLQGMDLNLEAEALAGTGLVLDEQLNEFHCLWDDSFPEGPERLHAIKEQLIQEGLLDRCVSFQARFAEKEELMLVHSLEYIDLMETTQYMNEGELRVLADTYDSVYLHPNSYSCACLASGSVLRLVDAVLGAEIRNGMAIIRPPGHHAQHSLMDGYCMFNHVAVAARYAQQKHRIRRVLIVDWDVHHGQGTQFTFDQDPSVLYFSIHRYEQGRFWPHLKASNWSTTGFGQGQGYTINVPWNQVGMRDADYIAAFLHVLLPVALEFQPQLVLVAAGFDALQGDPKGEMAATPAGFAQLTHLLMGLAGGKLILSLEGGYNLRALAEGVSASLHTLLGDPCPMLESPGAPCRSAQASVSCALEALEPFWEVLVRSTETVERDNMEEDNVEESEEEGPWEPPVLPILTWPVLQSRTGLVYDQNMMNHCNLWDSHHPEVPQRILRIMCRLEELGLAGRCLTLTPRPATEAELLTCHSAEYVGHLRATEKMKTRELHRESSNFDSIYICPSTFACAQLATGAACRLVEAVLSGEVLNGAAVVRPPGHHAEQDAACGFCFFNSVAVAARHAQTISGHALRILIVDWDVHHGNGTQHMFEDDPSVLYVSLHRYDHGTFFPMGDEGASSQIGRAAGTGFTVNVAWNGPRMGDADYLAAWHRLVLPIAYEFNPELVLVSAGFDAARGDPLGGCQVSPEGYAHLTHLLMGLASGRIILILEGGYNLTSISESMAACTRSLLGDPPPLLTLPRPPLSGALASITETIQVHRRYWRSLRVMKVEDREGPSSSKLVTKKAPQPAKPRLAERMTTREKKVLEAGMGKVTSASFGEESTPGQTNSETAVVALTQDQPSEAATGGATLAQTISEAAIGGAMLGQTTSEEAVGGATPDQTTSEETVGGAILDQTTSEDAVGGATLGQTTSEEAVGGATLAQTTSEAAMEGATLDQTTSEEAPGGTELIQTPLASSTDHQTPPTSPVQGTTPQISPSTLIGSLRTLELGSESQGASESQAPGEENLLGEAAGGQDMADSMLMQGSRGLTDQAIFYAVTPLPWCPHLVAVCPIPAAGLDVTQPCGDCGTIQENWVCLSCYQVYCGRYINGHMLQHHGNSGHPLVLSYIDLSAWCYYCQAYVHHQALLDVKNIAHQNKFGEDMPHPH", "test": "Inhibition of full length C-terminal FLAG-tagged human recombinant HDAC6 expressed inSf9 insect cells", "design": "species or system Sf9"}, "Histone deacetylase 8": {"biological_target": "T2, Histone deacetylase 8 (Homo sapiens, UniProt Q9BY41)", "T2 sequence (Q9BY41 whole entry)": "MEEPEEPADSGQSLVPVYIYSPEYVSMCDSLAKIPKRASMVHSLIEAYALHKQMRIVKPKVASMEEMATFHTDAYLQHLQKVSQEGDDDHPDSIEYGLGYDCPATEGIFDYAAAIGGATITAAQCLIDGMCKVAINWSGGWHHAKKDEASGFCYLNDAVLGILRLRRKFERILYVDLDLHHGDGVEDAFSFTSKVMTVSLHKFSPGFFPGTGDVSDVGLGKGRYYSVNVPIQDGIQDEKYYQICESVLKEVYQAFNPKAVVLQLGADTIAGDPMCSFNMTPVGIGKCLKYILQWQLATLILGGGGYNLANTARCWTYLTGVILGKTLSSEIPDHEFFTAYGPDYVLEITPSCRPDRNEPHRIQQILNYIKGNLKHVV", "test": "Inhibition of full length C-terminal his-tagged human recombinant HDAC8 expressed in Sf9 insect cells"}, "Histone deacetylase 2": {"biological_target": "Histone deacetylase 2 (Homo sapiens, UniProt Q92769)", "sequence (Q92769 whole entry)": "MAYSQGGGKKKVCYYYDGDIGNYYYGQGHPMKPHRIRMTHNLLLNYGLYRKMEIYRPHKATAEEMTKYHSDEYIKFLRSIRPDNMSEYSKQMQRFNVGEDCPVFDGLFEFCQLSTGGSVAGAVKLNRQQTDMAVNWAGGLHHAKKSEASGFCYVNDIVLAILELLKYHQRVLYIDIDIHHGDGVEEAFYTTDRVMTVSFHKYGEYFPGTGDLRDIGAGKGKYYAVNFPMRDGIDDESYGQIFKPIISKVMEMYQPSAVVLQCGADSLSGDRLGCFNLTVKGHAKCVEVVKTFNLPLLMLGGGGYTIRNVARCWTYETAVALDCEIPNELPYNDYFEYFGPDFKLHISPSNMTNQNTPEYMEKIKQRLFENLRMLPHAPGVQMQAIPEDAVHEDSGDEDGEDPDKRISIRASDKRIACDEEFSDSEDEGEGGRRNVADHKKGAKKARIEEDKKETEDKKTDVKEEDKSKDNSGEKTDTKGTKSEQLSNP"}}, "note": "The source made the active and inactive calls. The rule behind the calls is not given here.", "data": [{"smiles": "O=C(CCCCCCNC(=O)c1csc(Br)n1)NO", "values": [{"measurement": "Activity", "setting": "NCI-H522 [1]", "result": "Active"}, {"measurement": "Activity", "setting": "[2]", "result": "Toxic"}, {"measurement": "Activity", "setting": "[3]", "result": "Toxic"}, {"measurement": "Activity", "setting": "NCI-H522 [4]", "result": "Active"}]}, {"smiles": "C#Cc1nc(/C=C\\CCCCCC(=O)OCC)cs1", "values": [{"measurement": "Activity", "setting": "NCI-H522 [4]", "result": "Active"}]}, {"smiles": "O=C(CCCCC/C=C\\c1csc(Br)n1)NO", "values": [{"measurement": "Activity", "setting": "NCI-H522 [4]", "result": "Active"}]}, {"smiles": "C#Cc1nc(C2=C(C)[C@@H](O)CC2)cs1", "values": [{"measurement": "IC50 at 30 min", "setting": "[5]", "result": 15100, "unit": "nM"}, {"measurement": "Activity", "setting": "NCI-H522 [6]", "result": "Active"}, {"measurement": "Activity", "setting": "NCI-H522 [7]", "result": "Active"}]}, {"smiles": "C#Cc1nc(C=CCCCCCC(=O)NO)cs1", "values": [{"measurement": "IC50", "setting": "NCI-H522 [8]", "result": 1670, "unit": "nM"}, {"measurement": "IC50", "setting": "HCT-116", "result": 3420, "unit": "nM"}]}, {"smiles": "C#Cc1nc(/C=C/C=C/C(=O)NO)cs1", "values": [{"measurement": "IC50", "setting": "Histone deacetylase 3", "result": 3100, "unit": "nM"}, {"measurement": "Activity", "setting": "NCI-H522 [9]", "result": "Active"}, {"measurement": "IC50", "setting": "Histone deacetylase 4", "result": 2100, "unit": "nM"}, {"measurement": "IC50", "setting": "Histone deacetylase 1", "result": 1000, "unit": "nM"}, {"measurement": "IC50", "setting": "[10]", "result": 160, "unit": "nM"}, {"measurement": "IC50", "setting": "Histone deacetylase 8", "result": 670, "unit": "nM"}, {"measurement": "IC50", "setting": "Histone deacetylase 2", "result": 1200, "unit": "nM"}]}]}
